From PubChem BioAssay
A selection: hits, their analogues and other compounds. The true share with any hit is near 1.9%.
RAM inhibit = inhibitors of the yeast RAM network, primary screen, dse1pr::URA3 reporter, 5-FOA selection | S. cerevisiae dse1pr::URA3 reporter, 5-FOA growth OD615, 2 d; analog-sensitive cbk1-as2 kinase mutant strain | inhibition, % at 50 µM | 190,000 tested, 1.8% active | AID 868, 2007;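 active means inhibition above a set limit, 3 SD over mean compound inhibition, cut at about 8.4% in these data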;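 further: 0% = DMSO-only wells with no growth and 100% = 10 µM 1-NA-PP1 full growth; inhibition rescues growth on 5-FOA so higher OD means more RAM inhibition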
p47phox inh = p47phox/p22phox peptide binding inhibitors, primary screen, biochemical, uHTS, NADPH oxidase regulatory subunit; Neutrophil cytosol factor 1 (Homo sapiens), P14598; fluorescence polarization, 2 h; inhibition, % at 24.7 µM; 220,000 tested, 0.53% active;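 active means inhibition above about 30%, limit read from the data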;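 further: 0% = p47phox with labelled peptide and 100% = labelled peptide alone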
pCIP destab = p/CIP-EGFP fusion destabilizers, primary screen, fluorescence, F442A cells | decrease of EGFP signal, % at 10 µM | 16 h | 290,000 tested, 0.01% active;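 active means EGFP signal decrease of at least 30% at 10 µM or well 3 SD below plate mean, unless failing retest; inactive means the rest, including hits failing retest or dose response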
Target sequence (Q05BA5 1-1403): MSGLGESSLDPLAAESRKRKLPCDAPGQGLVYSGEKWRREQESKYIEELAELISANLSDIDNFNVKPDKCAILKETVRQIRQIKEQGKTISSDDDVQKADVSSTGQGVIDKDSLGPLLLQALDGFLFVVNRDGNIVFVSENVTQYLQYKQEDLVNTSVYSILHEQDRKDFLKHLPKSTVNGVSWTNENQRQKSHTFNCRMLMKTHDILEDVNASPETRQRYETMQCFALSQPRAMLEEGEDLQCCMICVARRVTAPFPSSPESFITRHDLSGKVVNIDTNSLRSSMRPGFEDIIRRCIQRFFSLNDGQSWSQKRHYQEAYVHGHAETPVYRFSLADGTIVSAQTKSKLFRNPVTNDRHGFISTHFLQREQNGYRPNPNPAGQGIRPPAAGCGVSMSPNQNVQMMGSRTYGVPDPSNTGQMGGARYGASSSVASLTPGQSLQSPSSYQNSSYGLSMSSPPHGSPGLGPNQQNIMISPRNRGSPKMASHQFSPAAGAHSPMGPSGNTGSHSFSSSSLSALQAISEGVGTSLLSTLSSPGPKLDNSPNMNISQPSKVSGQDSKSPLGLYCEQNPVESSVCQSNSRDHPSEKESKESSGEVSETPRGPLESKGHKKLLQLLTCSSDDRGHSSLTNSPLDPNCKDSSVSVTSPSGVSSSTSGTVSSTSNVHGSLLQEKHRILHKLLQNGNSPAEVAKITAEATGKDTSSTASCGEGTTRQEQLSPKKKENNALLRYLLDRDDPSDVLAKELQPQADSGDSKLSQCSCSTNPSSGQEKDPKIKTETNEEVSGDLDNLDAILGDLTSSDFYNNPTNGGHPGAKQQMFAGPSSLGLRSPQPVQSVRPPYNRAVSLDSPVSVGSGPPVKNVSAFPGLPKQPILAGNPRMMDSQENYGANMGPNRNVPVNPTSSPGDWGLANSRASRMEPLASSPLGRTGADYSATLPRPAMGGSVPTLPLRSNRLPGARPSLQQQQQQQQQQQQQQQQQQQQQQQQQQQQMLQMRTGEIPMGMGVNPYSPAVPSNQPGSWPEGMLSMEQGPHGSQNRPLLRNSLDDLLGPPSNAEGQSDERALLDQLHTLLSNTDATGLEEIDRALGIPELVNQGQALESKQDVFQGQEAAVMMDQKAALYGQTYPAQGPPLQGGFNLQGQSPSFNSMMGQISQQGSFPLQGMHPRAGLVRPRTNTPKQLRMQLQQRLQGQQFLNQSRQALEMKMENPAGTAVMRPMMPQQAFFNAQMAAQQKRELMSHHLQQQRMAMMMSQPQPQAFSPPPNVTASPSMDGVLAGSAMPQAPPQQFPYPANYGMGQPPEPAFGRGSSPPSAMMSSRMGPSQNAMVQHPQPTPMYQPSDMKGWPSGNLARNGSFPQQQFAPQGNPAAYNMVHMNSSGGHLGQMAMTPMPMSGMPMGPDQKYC
Dynein transport = inhibitors of GR-EGFP nuclear translocation, primary screen, dynein cargo transport inhibitor project, imaging, high-content, 3617.4 mouse cells | 220,000 tested, 0.47% active | z-score, hits read low | test concentration mostly 20 µM; stimulated with dexamethasone, 1 µM; stronger effect = lower value;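 active means plate z-score of nuclear minus cytoplasmic receptor signal below a set negative limit, without overly bright fluorescence or cell loss, cut at about -3.5 in these data, passing the limit was not always enough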;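 further: z-score of nuclear minus cytoplasmic ring GR-EGFP intensity difference per well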
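medium = tetracycline-free induction medium containing charcoal-stripped FBS | probe or stimulus = dexamethasone, 1.0 µM final | timing = 48 h induction, then 1 h compound, then 30 min agonist, 37 °C | detection = automated 10x imaging of fixed Hoechst-stained cells | read-out basis = nuclear versus cytoplasmic GR-EGFP signal, averaged per well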
* marks the source's active call; other numbers are inactive results; . = no result shown.

SMILES | RAM inhibit | p47phox inh | pCIP destab | Dynein transport
COc1cccc(NC(=O)c2ccc3c(c2)N(CC(=O)N2CCCCC2)C(=O)C(C)(C)O3)c1 | 8.8* | -3 | -9 | -0.5
Cc1cccc(CN2CCN(C(C)C(=O)NC(C)c3ccccc3)CC2)c1 (stereo not drawn) | . | . | -5 | .
COc1ccccc1NC(=O)/C(=C/c1cccc([N+](=O)[O-])c1)c1ccccc1 | 11* | -3 | 3 | 1.1
O=C(NCC(=O)N(c1ccc(F)cc1)C(C(=O)NC1CCCC1)c1cccnc1)c1cccs1 (stereo not drawn) | 8.9* | 4 | -9 | 0.94
CCN(CC)S(=O)(=O)c1ccc(C)c(NC(=S)Nc2cccc(S(=O)(=O)N3CCCCCC3)c2)c1 | 9.0* | -19 | -17 | -1.4
CCCCNC(=O)NC12CC3CC(CC(C3)C1)C2 | 0 | 2 | -12 | -0.47
Cc1cc(NS(=O)(=O)c2ccc(NC(=O)c3cc4c(=O)n5ccccc5nc4s3)cc2)nc(C)n1 | 9.0* | -11 | -1 | 0.34
COc1ccc(OC)c(CCNC(=O)Cn2nc(C)c3c(C)n(-c4ccc(C)cc4)nc3c2=O)c1 | . | . | -11 | .
Cc1cc(C=C2C(=O)c3ccccc3C2=O)c(C)n1-c1cccc(C(=O)O)c1 | 8.8* | -24 | -8 | -0.59
COc1cccc(/C=C2\SC(=S)N(CC3CCCO3)C2=O)c1 (stereo not drawn) | 8.6* | 1 | 0 | -0.073
CN(c1ccccc1)c1ccc(/C=C(\CCC(=O)O)c2nc3ccccc3s2)cc1[N+](=O)[O-] | 6 | -3 | -6 | 1
COc1ccc(CNC(=O)C2CCN(S(=O)(=O)c3ccc4c(c3)CC(C)N4C(=O)C3CC3)CC2)cc1 (stereo not drawn) | . | . | 5 | .
C=C(C)C(=O)Nc1cccc(C2=NOC3(C2)C[C@@H](C(N)=O)N(C(=O)c2ccc(Cl)cc2)C3)c1 (stereo partly drawn) | . | -12 | -12 | 0.016
Cn1c(=O)c2cc(S(=O)(=O)Nc3ccc4c(c3)OCO4)ccc2n(C)c1=O | 3 | 65* | -3 | 1.9
C/C=C(/C)C(=O)Nc1cccc(C2=NOC3(C2)C[C@H](C(N)=O)N(C(=O)c2ccc(Cl)cc2)C3)c1 (stereo partly drawn) | . | 42* | -4 | 0.42
CCN(CC)C(=O)c1sc(N)c(C(=O)OC(C)C)c1C | 0 | -14 | 0 | -0.72
CC(CC(=O)Nc1ccccc1C(F)(F)F)c1ccccc1 (stereo not drawn) | -1 | 2 | 2 | 0.072
O=C(NCCNC(=O)c1cc(Cl)ccc1Cl)c1ccccn1 | . | . | 9 | .
Cc1c(Cc2ccccc2)sc(NC(=O)/C=C/c2cccc3ccccc23)c1C(N)=O | 9.8* | -32 | 7 | -1.1
CC1CCC/C=C/C(=O)c2c(O)cc(O)cc2CC(=O)O1 (stereo not drawn) | . | -2 | -6 | -4.5*
COc1ccc(Nc2nc(N)nc(CCl)n2)cc1 | . | -2 | -4 | -1.3
Cn1c(Cc2ccc(Cl)cc2)nnc1SCC(=O)NC1CC1 | . | . | 23 | .
CCOC(=O)c1c(NC(=O)CSc2nc3cc(Cl)ccc3c(=O)n2Cc2ccco2)sc(C(=O)N(C)C)c1C | 6 | -76 | -10 | -0.92
Nc1cccc2c1C(=O)N(CC(=O)NC13CC4CC(CC(C4)C1)C3)C2=O | 4 | -1 | -9 | 0.51
CCC(=O)Nc1cccc(-c2cn3ccccc3n2)c1 | 3 | -8 | -8 | -0.22
SMILES | RAM inhibit | p47phox inh | pCIP destab | Dynein transport
BrC(=C\c1ccccc1)/C=N/Nc1ccc2nncn2n1 | . | 5 | -9 | -0.33
COc1cccc(-c2cc(C(=O)N3CC4(C)CC3CC(C)(C)C4)no2)c1 (stereo not drawn) | 10* | -5 | -5 | -0.4
CCC1(C)Cc2nc3[nH]c(=S)n(-c4ccccc4)c(=O)c3cc2CO1 (stereo not drawn) | 8.5* | -2 | -8 | -0.065
CCOC(=O)c1c(C)nc2sc(C(=O)Nc3ccc(OC)cc3)c(N)c2c1-c1ccc(OC)cc1 | 8.7* | -3 | -3 | -0.7
C/C(N)=C(/C#N)C(=O)CSc1nc2ccccc2c(=O)n1CCCO | 1 | -8 | -9 | -1.4
Cc1ccc(NC(=O)C2(c3ccccc3)CC2(Cl)Cl)cc1C (stereo not drawn) | 4 | -4 | -17 | 0.027
CCc1ccc(NC(=O)C2(c3ccccc3)CC2(Cl)Cl)cc1 (stereo not drawn) | 8.5* | -20 | -3 | -0.46
CCOC(=O)c1nc2cc3n(c(C)c-2c1C)C(C)C(C)=C3C (stereo not drawn) | 1 | 56* | 2 | 0.013
O=c1cc(/N=C/c2coc3c(ccc4ccccc43)c2=O)[nH]c(=S)[nH]1 | 11* | -2 | -2 | 0.65
Cc1ccc(N(CC(=O)NCC2CCCO2)S(=O)(=O)c2ccccc2)c(C)c1 (stereo not drawn) | . | . | -6 | .
COCC(=O)N1CCC(Oc2ccc(C(=O)N3CCSCC3)cc2)CC1 | . | . | -15 | .
CC(Oc1ccc2c(c1)oc(=O)c1ccccc12)C(=O)NC(Cc1c[nH]c2ccc(O)cc12)C(=O)O (stereo not drawn) | . | . | 8 | .
Cc1ccc(/C=C(\CCC(=O)O)c2nc3ccccc3s2)cc1[N+](=O)[O-] | 10.0* | -16 | -8 | 0.42
O=C(COC(=O)CC1c2ccccc2CCN1S(=O)(=O)c1ccc(F)cc1)Nc1ccccc1 (stereo not drawn) | 8.6* | -25 | 1 | -0.62
CC(C)C(=O)N(c1ccc2oc(=O)sc2c1)S(=O)(=O)c1ccccc1 | 11* | -4 | -7 | 0.69
O=C(Nc1cccc(-c2cn3ccccc3n2)c1)C1CC1 | 0 | 67* | -8 | -0.51
CCOc1ccccc1NC1=C(Cl)C(=O)N(Cc2ccccc2)C1=O | 11* | -15 | 1 | -0.66
CC1(C)CC2CC(C)(CN2C(=O)c2cc(-c3ccc(O)cc3)on2)C1 (stereo not drawn) | . | . | -13 | .
CC(OC(=O)c1ccc(S(=O)(=O)N2CCCCC2)cc1)C(=O)NC1CCCCC1C (stereo not drawn) | . | . | 9 | .
O=C(CSc1nnc(-c2ccccc2F)n1CCc1ccccc1)Nc1ccc2[nH]c(=O)[nH]c2c1 | 9.0* | 0 | -11 | 0.19
COC(=O)/C=C/S(=O)(=O)c1ccc(NC(C)=O)cc1 | 0 | 3 | -28 | -3.9*
O=C(Oc1ccc(NC(=O)c2cc3c(cc2Br)OCO3)cc1)c1ccccc1 | . | -9 | -11 | 0.48
c1ccc(Oc2cc(-c3ccccc3)nc(-c3ccccc3)n2)cc1 | 10.0* | -8 | 10 | -0.05
O=c1[nH]c(/C=C/c2cccc3ccccc23)nc2ccccc12 | 2 | 54* | -18 | 0.88
CCCN1CCN(CC(=O)Nc2nncs2)CC1 | . | . | 4 | .
C/C(N)=C(/C#N)C(=O)CSc1nc2scc(-c3ccccc3)c2c(=O)n1C | 9.6* | -35 | -9 | -0.32
Cc1cc(OCC(=O)OCC(=O)Nc2cc(C(F)(F)F)ccc2N2CCOCC2)ccc1Cl | 9.1* | -4 | -10 | -1
